The target in assay [1] is T1, Dα1/Dα2/Dβ1/Dβ2 nAChR (Drosophila melanogaster, UniProt P04755+P09478+P17644+P25162). The experiment in a line: cell-based. Details: species or system Xenopus laevis oocytes.
The target of assay [2] is T2, Dα1/Dα2/Dβ1 nAChR (Drosophila melanogaster, UniProt P04755+P09478+P17644).
T2 sequence (P09478 22-567): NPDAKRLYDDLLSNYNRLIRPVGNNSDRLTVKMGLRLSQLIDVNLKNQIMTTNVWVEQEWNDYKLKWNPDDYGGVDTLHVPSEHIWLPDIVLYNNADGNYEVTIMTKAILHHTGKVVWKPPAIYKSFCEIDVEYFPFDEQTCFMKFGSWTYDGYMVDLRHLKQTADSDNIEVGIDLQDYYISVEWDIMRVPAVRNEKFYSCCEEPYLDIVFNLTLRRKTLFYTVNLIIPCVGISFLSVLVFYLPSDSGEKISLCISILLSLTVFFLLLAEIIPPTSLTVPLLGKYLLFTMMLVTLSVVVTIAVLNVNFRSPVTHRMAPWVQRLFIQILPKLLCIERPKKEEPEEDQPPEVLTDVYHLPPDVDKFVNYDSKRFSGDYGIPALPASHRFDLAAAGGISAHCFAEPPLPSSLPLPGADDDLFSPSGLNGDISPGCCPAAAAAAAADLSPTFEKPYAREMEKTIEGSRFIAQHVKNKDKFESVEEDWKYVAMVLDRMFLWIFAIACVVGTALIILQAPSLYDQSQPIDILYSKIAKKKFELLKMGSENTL
T2 sequence (P17644 22-576): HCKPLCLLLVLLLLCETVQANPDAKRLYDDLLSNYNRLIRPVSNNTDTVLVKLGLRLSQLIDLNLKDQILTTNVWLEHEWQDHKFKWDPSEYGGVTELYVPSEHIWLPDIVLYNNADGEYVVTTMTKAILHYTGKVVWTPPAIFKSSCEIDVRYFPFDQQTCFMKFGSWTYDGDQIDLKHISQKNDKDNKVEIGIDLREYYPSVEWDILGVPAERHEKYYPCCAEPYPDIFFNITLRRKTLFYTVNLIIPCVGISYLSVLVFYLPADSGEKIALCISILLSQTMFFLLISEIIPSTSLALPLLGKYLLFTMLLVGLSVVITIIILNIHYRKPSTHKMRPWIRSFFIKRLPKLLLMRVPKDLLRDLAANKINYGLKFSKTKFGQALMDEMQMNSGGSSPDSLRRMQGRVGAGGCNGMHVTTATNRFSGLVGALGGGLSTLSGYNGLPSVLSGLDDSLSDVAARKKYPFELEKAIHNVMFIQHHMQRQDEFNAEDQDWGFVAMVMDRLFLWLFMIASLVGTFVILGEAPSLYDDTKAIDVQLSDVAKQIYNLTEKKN
T2 sequence (P04755 25-521): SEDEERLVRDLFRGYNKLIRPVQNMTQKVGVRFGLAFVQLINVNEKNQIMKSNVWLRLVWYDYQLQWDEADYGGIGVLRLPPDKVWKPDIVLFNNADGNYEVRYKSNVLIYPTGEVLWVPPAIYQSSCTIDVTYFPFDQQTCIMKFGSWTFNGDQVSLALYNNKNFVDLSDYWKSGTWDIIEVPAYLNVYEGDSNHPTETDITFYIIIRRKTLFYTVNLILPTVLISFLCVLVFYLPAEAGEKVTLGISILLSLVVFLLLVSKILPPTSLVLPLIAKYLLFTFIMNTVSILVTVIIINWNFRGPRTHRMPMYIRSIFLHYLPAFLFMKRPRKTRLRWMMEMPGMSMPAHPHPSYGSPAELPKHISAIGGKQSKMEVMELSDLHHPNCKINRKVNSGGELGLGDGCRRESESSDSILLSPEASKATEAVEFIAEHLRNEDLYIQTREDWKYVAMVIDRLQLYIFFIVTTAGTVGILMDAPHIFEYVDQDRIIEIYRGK
The experiment in a line: cell-based. Details: species or system Xenopus laevis oocytes.

For assay [3], the target named is T3, Dα1/Dβ1/Dβ2 nAChR (Drosophila melanogaster, UniProt P04755+P09478+P25162).
T3 sequence (P09478 22-567): T2 sequence (P09478 22-567)
T3 sequence (P04755 25-521): T2 sequence (P04755 25-521)
T3 sequence (P25162 19-519): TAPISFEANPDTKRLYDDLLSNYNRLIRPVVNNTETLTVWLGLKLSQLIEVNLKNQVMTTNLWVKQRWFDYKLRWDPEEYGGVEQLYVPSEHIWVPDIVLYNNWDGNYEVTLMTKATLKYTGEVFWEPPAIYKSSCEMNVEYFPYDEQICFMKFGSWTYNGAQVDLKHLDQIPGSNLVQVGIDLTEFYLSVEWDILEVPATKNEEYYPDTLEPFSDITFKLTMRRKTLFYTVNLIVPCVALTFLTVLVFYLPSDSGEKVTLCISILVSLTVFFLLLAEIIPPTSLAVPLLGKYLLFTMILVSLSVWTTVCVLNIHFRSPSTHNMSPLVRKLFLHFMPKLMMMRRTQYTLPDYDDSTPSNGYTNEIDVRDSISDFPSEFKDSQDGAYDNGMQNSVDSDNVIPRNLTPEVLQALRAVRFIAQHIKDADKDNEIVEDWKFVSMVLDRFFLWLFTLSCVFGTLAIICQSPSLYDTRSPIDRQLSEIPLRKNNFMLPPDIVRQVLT
The experiment in a line: cell-based. More on the design: species or system Xenopus laevis oocytes.

The target in assay [4] is T4, Dα1/Dβ1 nAChR (Drosophila melanogaster, UniProt P04755+P09478).
T4 sequence (P09478 22-567): T2 sequence (P09478 22-567)
T4 sequence (P04755 25-521): T2 sequence (P04755 25-521)
As to the kind of experiment: two-electrode voltage clamp of Xenopus oocytes, agonist concentration-response. Type of assay: cell-based. Put shortly:
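Oocytes were collagenase-defolliculated, injected with subunit and cofactor cRNAs (100 ng⋅μL−1 each) and kept 3–7 d at 16 °C. Cells were clamped at −100 mV and perfused with saline containing 0.5 μM atropine. Agonists were applied 5 s at 3-min intervals after stable 100 μM ACh responses. Peak currents were normalized to 100 μM ACh and Hill-fitted. n = 5, ≥2 frogs; DMSO <0.1%.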

Assay [5] has as its target T4, Dα1/Dβ1 nAChR. As to the kind of experiment: cell-based. Details: species or system Xenopus laevis oocytes.
The target in assay [6] is T1, Dα1/Dα2/Dβ1/Dβ2 nAChR. The experiment in a line: two-electrode voltage clamp of Xenopus oocytes, agonist concentration-response. Type of assay: cell-based. A general note: In two-electrode clamp one electrode senses voltage and the other passes current.
Assay [7] has as its target T2, Dα1/Dα2/Dβ1 nAChR. The assay is described as above. Type of assay: cell-based.
In assay [8] the target is T3, Dα1/Dβ1/Dβ2 nAChR. The description is as above. It counts as cell-based.

The structures appear in SMILES notation. pEC50: −log10 of the molar value.

What is called pEC50 is the negative decadic logarithm of the EC50, by convention in mol/L. Low readings indicate a large EC50, high ones a small EC50.

Take `CN/C(=N\[N+](=O)[O-])NCc1cnc(Cl)s1` [clothianidin]: the pEC50 was 6.51 on Dα1/Dα2/Dβ1/Dβ2 nAChR [1], 5.53 on Dα1/Dα2/Dβ1 nAChR [2], 6.66 at Dα1/Dβ1/Dβ2 nAChR [3] and 7.21 at Dα1/Dβ1 nAChR [4].
For the molecule `O=[N+]([O-])NC1=NCCN1Cc1ccc(Cl)nc1` [imidacloprid], the negative logarithm of the EC50 (pEC50) was 6.76 at Dα1/Dβ1 nAChR [5], 6.92 on Dα1/Dα2/Dβ1/Dβ2 nAChR [6], 6.39 at Dα1/Dα2/Dβ1 nAChR [7] and 6.97 at Dα1/Dβ1/Dβ2 nAChR [8].
As to `N#C/N=C1\SCCN1Cc1ccc(Cl)nc1` [thiacloprid], the negative logarithm of the EC50 (pEC50) at Dα1/Dα2/Dβ1/Dβ2 nAChR [6] is 7.15; at Dα1/Dα2/Dβ1 nAChR [7], 6.63; on Dα1/Dβ1 nAChR [4] it was 7.64; on Dα1/Dβ1/Dβ2 nAChR [8] it was 7.73.

(Values after publication PMC7368294 (Proceedings of the National Academy of Sciences of the …, 2020).)
